Values after ≈ are worked out from the molar mass of the structure shown.
What was measured:
[1] = system: Mycobacterium tuberculosis; assay: Antimicrobial activity against Mycobacterium tuberculosis H37Rv; format: functional
Leucine--tRNA ligase = molecular target: T1, Leucine--tRNA ligase (Mycobacterium tuberculosis (strain ATCC 25618 / H37Rv), UniProt P9WFV1); assay: Inhibition of Mycobacterium tuberculosis H37Rv N-terminal 6His-tagged LeuRS expressed in Escherichia coli BL21(DE3) assessed as L-[14C]leucine incorporation in to Escherichia coli tRNA after 20 mins by liquid scintillation counting analysis
T1 sequence (P9WFV1 whole entry): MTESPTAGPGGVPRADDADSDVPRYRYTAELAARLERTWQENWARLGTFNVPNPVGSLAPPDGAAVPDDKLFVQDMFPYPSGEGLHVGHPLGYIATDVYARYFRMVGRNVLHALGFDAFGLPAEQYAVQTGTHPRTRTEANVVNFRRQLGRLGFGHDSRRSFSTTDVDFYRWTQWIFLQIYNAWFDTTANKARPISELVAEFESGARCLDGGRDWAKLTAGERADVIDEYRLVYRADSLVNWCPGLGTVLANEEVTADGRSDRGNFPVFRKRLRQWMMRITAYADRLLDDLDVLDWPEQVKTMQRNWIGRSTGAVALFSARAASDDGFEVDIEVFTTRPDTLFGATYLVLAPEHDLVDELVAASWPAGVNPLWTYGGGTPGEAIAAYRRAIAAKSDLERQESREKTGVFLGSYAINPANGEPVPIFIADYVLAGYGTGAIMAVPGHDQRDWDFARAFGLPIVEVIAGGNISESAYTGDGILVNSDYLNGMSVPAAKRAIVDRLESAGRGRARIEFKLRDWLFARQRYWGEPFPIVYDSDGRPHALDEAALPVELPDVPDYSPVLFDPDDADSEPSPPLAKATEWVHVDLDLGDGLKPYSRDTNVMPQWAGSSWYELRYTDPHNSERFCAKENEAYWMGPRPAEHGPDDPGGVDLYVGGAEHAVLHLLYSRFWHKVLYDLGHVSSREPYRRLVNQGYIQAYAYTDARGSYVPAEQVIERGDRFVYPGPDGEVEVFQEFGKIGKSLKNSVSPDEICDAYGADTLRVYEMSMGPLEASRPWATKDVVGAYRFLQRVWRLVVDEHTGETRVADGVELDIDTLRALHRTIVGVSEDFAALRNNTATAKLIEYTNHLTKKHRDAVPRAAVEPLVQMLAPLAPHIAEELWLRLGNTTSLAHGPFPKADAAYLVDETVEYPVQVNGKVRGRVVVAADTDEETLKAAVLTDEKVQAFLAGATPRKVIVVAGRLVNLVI
Outline: (§1)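 N-terminal His6-tagged LeuRS expressed in E. coli BL21(DE3), codon-optimized. 50 mM HEPES-KOH pH 8.0, 30 mM MgCl2, 30 mM KCl, 13 μM L-[14C]leucine, 15 μM tRNA (E. coli total; brewer's yeast for human cytoplasmic enzyme), 0.02% BSA, 1 mM DTT, 30 °C. Inhibitor preincubated 20 min, started with 4 mM ATP, TCA-quenched after 7 min, filtered, scintillation counted; four-parameter logistic IC50.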

[2] = molecular target: T2, Leucine--tRNA ligase, cytoplasmic (Homo sapiens, UniProt Q9P2J5); assay: Inhibition of human N-terminal 6His-tagged cytoplasmic LeuRS expressed in Escherichia coli BL21(DE3) assessed as […] after 20 mins by liquid scintillation counting analysis
[3] = molecular target: T3, Leucine--tRNA ligase, mitochondrial (Homo sapiens, UniProt Q15031); assay: Inhibition of human N-terminal 6His-tagged mitochondrial LeuRS expressed in Escherichia coli BL21(DE3) assessed as L-[14C]leucine incorporation in to Escherichia coli tRNA after 20 mins by liquid scintillation counting analysis; outline: as §1
T3 sequence (Q15031 whole entry): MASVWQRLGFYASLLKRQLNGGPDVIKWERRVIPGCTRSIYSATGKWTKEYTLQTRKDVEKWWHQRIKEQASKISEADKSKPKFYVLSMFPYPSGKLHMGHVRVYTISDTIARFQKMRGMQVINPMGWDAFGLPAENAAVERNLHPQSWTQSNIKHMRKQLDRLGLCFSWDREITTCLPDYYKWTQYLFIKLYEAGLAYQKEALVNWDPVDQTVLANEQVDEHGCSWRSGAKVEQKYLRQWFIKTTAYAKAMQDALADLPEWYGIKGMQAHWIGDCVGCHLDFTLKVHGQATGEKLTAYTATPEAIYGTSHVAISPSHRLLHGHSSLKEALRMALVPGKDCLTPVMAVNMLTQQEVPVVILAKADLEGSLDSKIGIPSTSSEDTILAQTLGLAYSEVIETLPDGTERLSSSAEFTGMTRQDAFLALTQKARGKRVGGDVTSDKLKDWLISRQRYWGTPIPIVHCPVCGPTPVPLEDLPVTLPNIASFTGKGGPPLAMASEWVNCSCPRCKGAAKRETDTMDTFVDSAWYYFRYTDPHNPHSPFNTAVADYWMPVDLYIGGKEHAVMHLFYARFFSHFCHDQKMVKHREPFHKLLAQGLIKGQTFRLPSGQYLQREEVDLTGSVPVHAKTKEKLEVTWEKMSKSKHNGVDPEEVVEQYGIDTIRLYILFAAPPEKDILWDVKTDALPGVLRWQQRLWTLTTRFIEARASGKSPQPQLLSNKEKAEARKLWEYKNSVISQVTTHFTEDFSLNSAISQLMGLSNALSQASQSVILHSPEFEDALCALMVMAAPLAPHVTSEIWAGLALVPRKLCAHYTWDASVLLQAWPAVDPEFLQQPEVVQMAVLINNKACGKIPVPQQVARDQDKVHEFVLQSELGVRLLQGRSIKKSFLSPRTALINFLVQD

[4] = molecular target: T2, Leucine--tRNA ligase, cytoplasmic; assay: Inhibition of cytoplasmic LeuRS in human HepG2 cells assessed as reduction in protein synthesis preincubated for 48 hrs followed by L-[14C]leucine addition measured after 3 hrs by liquid scintillation counting analysis; format: cell-based
Outline: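 HepG2 cells in DMEM/10% FCS, 3000 cells/well, exposed to compound dilutions (0.5% DMSO final) for 48 h at 37 °C. Medium then replaced with fresh medium containing 0.5 μCi L-[14C]leucine and the same compound levels for 3 h. Cells trypsinised, precipitated in ice-cold 20% TCA, filtered, washed, scintillation counted; curve-fit EC50; mean of at least duplicates.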

HepG2 = assay: Cytotoxicity against human HepG2 cells assessed as reduction in cell viability after 48 hrs by CellTiter-Glo assay; format: cell-based; details: HepG2, 48 h
Outline: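 HepG2 cells seeded at 10 000/well in EMEM with 5% FCS and 2 mM glutamine. After 24 h, ten 1:2 serial compound dilutions (0.5% DMSO final) added in duplicate for 48 h. Read-out by CellTiter-Glo luminescence per table footnote; the method text also describes resazurin fluorescence (ex 515/em 590 nm). Sigmoidal variable-slope fit.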

cytoplasmic LeuRS = assay: Selectivity index, ratio of EC50 for inhibition of cytoplasmic LeuRS in HepG2 cells assessed as reduction in protein synthesis to MIC for Mycobacterium tuberculosis H37Rv; format: toxicity, cell-based; details: human, read-out: Selectivity Index
Outline: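 Ratio of HepG2 protein-synthesis EC50 to MIC against M. tuberculosis H37Rv.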

T2 sequence (Q9P2J5 whole entry): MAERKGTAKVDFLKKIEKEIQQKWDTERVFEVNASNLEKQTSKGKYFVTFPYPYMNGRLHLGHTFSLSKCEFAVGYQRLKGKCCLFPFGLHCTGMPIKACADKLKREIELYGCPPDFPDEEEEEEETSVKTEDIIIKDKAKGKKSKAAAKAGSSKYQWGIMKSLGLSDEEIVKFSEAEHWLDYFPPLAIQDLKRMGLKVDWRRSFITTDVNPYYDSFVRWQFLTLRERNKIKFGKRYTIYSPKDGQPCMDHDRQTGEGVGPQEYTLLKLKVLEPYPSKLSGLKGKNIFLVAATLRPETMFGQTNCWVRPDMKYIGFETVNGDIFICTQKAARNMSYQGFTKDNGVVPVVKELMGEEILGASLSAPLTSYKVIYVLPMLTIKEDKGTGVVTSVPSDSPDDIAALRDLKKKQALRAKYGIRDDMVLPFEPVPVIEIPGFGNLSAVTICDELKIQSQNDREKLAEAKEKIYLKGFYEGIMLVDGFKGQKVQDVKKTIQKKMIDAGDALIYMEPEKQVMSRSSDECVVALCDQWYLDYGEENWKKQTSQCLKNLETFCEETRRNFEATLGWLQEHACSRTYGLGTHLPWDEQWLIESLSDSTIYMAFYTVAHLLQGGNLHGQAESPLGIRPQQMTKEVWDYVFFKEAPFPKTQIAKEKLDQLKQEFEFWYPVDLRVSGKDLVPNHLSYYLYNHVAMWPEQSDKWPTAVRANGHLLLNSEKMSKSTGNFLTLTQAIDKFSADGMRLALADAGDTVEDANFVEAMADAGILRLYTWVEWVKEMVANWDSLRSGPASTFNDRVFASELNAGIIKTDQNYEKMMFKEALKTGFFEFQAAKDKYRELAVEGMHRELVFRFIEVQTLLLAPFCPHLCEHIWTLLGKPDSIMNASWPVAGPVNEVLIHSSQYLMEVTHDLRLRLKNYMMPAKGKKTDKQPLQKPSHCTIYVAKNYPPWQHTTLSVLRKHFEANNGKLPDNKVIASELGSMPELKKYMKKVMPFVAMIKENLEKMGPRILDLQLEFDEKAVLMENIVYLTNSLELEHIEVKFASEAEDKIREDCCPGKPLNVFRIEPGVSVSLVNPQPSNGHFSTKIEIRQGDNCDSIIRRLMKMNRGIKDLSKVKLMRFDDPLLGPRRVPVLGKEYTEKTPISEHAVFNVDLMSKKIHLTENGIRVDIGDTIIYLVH

Structure (SMILES)	MIC [1] [µM]	IC50 (Leucine--tRNA ligase) [nM]	other results
CCOc1cccc2c1B(O)O[C@@H]2CN	0.6 (≈ 0.124 µg/mL)		
NCC1OB(O)c2cc(OCCCO)cc(Br)c21 (racemic)	> 5	370	
NC[C@@H]1OB(O)c2c(OCCO)ccc(Cl)c21	5 (≈ 1.29 µg/mL)	10000	
CCOc1ccc(F)c2c1B(O)O[C@@H]2CN	0.2 (≈ 0.045 µg/mL)		
NCC1OB(O)c2c(OCCc3ccccc3)ccc(Br)c21 (racemic)	> 5	470	
NCC1OB(O)c2c(Oc3ccccc3)ccc(Cl)c21 (racemic)	5 (≈ 1.45 µg/mL)	340	
CCCOc1cc(Cl)c2c(c1)B(O)OC2CN (racemic)	1.3 (≈ 0.332 µg/mL)	250	
NCC1OB(O)c2c3c(cc(Br)c21)OCCO3 (racemic)	0.5 (≈ 0.15 µg/mL)	92	
CCCOc1ccc(Br)c2c1B(O)O[C@@H]2CN	0.38 (≈ 0.114 µg/mL)	240	
NC[C@H]1OB(O)c2c(OCCCO)ccc(Br)c21	0.3 (≈ 0.0948 µg/mL)	160	
NCC1OB(O)c2cc(OCCO)cc(Br)c21 (racemic)	> 5	890	
NCC1OB(O)c2c(OCCF)ccc(Cl)c21 (racemic)	0.2 (≈ 0.0519 µg/mL)	76	
NCC1OB(O)c2c3c(cc(Br)c21)OCO3 (racemic)	> 5	610	
NC[C@H]1OB(O)c2c(OCCO)ccc(Br)c21	0.08 (≈ 0.0242 µg/mL)	120	IC50 [2]: 118000 nM; IC50 [3]: > 300000 nM; EC50 [4]: 116000 nM; EC50 (HepG2): 292000 nM; selectivity ratio (cytoplasmic LeuRS): 1450
NC[C@@H]1OB(O)c2c3c(cc(Br)c21)OCCO3	40 (≈ 12 µg/mL)	4200	
CCCCOc1ccc(Cl)c2c1B(O)O[C@@H]2CN	0.6 (≈ 0.162 µg/mL)	270	
CCOc1ccc(Cl)c2c1B(O)O[C@@H]2CN	0.1 (≈ 0.0241 µg/mL)	56	IC50 [3]: > 300000 nM; EC50 [4]: 19600 nM; EC50 (HepG2): 65800 nM; selectivity ratio (cytoplasmic LeuRS): 196
NC[C@H]1OB(O)c2c3c(cc(Br)c21)OCCO3	0.03 (≈ 0.009 µg/mL)	120	IC50 [2]: 118000 nM; EC50 [4]: 39500 nM; EC50 (HepG2): 43200 nM; selectivity ratio (cytoplasmic LeuRS): 1320
NCC1OB(O)c2c(OCC(F)F)ccc(Br)c21 (racemic)	0.31 (≈ 0.0998 µg/mL)	240	
NCC1OB(O)c2c(OCCO)ccc(Br)c21 (racemic)	0.16 (≈ 0.0483 µg/mL)	150	

Structure (SMILES)	MIC [1] [µM]	IC50 (Leucine--tRNA ligase) [nM]	other results
NCC1OB(O)c2cc(OCCCO)cc(Cl)c21 (racemic)	> 5	440	
NCC1OB(O)c2c(OCC(F)F)ccc(Cl)c21 (racemic)	0.3 (≈ 0.0832 µg/mL)	290	
NC[C@H]1OB(O)c2c(OCCCO)ccc(Cl)c21	0.14 (≈ 0.038 µg/mL)	470	
NCC1OB(O)c2c(Oc3ccc(Br)cc3)ccc(Br)c21 (racemic)	> 5	690	
CCOc1cc(Br)c2c(c1)B(O)OC2CN (racemic)	3.75 (≈ 1.07 µg/mL)	260	
NCC1OB(O)c2c(OCCO)ccc(Cl)c21 (racemic)	0.63 (≈ 0.162 µg/mL)	240	
CCCCOc1ccc(Br)c2c1B(O)O[C@@H]2CN	0.45 (≈ 0.141 µg/mL)	200	
NCC1OB(O)c2c3c(cc(Cl)c21)OCO3 (racemic)	> 5	250	
NCC1OB(O)c2c(OCCF)ccc(Br)c21 (racemic)	0.2 (≈ 0.0608 µg/mL)	260	
CCCOc1ccc(Cl)c2c1B(O)O[C@@H]2CN	0.16 (≈ 0.0409 µg/mL)	310	
NCC1OB(O)c2c(OCc3ccccc3)ccc(Br)c21 (racemic)	5 (≈ 1.74 µg/mL)	440	
COc1ccc(Cl)c2c1B(O)O[C@@H]2CN	0.1 (≈ 0.0227 µg/mL)	150	IC50 [2]: 260000 nM; IC50 [3]: > 300000 nM; EC50 [4]: 105000 nM; EC50 (HepG2): 327000 nM; selectivity ratio (cytoplasmic LeuRS): 1050
CCCOc1cc(Br)c2c(c1)B(O)OC2CN (racemic)	0.6 (≈ 0.18 µg/mL)	370	
NCC1OB(O)c2c(OCCc3ccccc3)ccc(Cl)c21 (racemic)	5 (≈ 1.59 µg/mL)	720	
CCOc1cc(Cl)c2c(c1)B(O)OC2CN (racemic)	> 5	630	
NC[C@@H]1OB(O)c2c3c(cc(Cl)c21)OCCO3	80 (≈ 20.4 µg/mL)	12600	
NC[C@@H]1OB(O)c2c(OCCO)ccc(Br)c21	10 (≈ 3.02 µg/mL)	14200	
NCC1OB(O)c2c3c(cc(Cl)c21)OCCO3 (racemic)	0.31 (≈ 0.0792 µg/mL)	130	
NCC1OB(O)c2c(OCc3ccccc3)ccc(Cl)c21 (racemic)	5 (≈ 1.52 µg/mL)	320	
NCC1OB(O)c2cc(OCCO)cc(Cl)c21 (racemic)	> 5	1110	
